Results: ChEMBL document CHEMBL1148735, “4-Substituted trinems as broad spectrum beta-lactamase inhibitors: structure-based design, synthesis, and biological activity” (J Med Chem, 2007)

Columns and labels:
Beta-lactamase SHV-1 = molecular target: T1, Beta-lactamase SHV-1 (Escherichia coli, UniProt P0AD63); test: Inhibition of Escherichia coli SHV1
T1 sequence (P0AD63 whole entry): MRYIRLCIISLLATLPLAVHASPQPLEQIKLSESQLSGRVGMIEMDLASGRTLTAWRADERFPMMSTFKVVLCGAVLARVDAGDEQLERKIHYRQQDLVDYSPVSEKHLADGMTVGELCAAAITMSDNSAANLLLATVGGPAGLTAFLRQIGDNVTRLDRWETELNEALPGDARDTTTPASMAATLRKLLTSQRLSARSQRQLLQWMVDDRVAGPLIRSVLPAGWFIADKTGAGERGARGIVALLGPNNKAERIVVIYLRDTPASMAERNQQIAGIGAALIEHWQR
How it was run: (§1)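 Recombinant β-lactamase, expressed in the pET system without its signal peptide and carrying an N-terminal His6 tag, purified on Ni-NTA. Inhibitor made as a 50 mM DMSO stock, then diluted in 50 mM phosphate pH 7 with 10% DMSO final. Enzyme and inhibitor preincubated 10 min at 37 °C. Started with prewarmed nitrocefin; A490 read every 30 s for 10 min at 37 °C.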

Beta-lactamase = Beta-lactamase (Enterobacter cloacae, UniProt P05364); test: Inhibition of Enterobacter cloacae AmpC
Beta-lactamase TEM = Beta-lactamase TEM (Escherichia coli, UniProt P62593); test: Inhibition of Escherichia coli TEM1; how it was run: as §1
Beta-lactamase TEM, sequence (P62593 whole entry): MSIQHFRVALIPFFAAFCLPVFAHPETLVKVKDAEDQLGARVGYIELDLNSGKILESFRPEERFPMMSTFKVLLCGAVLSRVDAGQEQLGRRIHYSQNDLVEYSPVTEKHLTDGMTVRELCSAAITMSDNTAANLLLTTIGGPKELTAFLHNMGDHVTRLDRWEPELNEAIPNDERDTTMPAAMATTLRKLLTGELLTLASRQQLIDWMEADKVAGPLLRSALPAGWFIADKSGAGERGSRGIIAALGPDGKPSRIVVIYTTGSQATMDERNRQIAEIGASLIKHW

Beta-lactamase, sequence (P05364 whole entry): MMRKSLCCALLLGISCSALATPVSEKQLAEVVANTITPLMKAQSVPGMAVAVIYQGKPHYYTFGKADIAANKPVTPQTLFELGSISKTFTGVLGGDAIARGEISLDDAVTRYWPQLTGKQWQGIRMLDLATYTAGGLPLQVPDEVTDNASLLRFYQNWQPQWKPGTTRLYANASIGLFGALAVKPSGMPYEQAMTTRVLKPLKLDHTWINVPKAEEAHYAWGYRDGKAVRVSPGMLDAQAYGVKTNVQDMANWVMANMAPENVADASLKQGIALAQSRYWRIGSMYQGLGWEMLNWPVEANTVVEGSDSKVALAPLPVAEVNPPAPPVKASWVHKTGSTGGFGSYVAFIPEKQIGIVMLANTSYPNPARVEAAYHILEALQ

Row | Compound | IC50 (Beta-lactamase SHV-1) | IC50 (Beta-lactamase) | IC50 (Beta-lactamase TEM)
1 | C/C=C1/C(=O)N2C(C(=O)O)=C3[C@@H](OCC)CCC[C@@H]3[C@H]12 | 385 nM | 229 nM | 57 nM
2 | C/C=C1/C(=O)N2C(C(=O)O)=C3[C@@H](OCCCC)CCC[C@@H]3[C@H]12 | 206 nM | 720 nM | 32 nM
3 | C/C=C1/C(=O)N2C(C(=O)O)=C3[C@@H](CCC[C@H]3OCC)[C@H]12 | 284 nM | 295 nM | 22 nM
4 | C/C=C1/C(=O)N2C(C(=O)O)=C3[C@@H](OCCF)CCC[C@@H]3[C@H]12 | 148 nM | 1020 nM | 21 nM
5 | C/C=C1/C(=O)N2C(C(=O)O)=C3[C@@H](OC(C)C)CCC[C@@H]3[C@H]12 | 340 nM | 341 nM | 39 nM
6 | C/C=C1/C(=O)N2C(C(=O)O)=C3[C@@H](CCC[C@H]3OCCCC)[C@H]12 | 219 nM | 430 nM | 12 nM
7 | C/C=C1/C(=O)N2C(C(=O)O)=C3[C@@H](OCCC#N)CCC[C@@H]3[C@H]12 | 152 nM | 209 nM | 18 nM
